Screening data: PubChem BioAssay, several laboratories
Sampled rows, rich in hits. Any-hit rate of the full collection: about 2.3%.
TRPC6 inhibitor – blocks the mouse TRPC6 cation channel | B-score at 10 µM | 310,000 compounds, 1.1% hits | HEK293-TRPC6, membrane potential dye, ACh-evoked depolarization; hits give low values;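 active = B-score under library mean minus 3 SD, initial fluorescence not abnormally high, positive integrated signal ratio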;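 note: B-score derived from integrated fluorescence ratio over the kinetic read; more negative B-score means stronger inhibition of depolarization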
Target sequence (Q61143 whole entry, looked up): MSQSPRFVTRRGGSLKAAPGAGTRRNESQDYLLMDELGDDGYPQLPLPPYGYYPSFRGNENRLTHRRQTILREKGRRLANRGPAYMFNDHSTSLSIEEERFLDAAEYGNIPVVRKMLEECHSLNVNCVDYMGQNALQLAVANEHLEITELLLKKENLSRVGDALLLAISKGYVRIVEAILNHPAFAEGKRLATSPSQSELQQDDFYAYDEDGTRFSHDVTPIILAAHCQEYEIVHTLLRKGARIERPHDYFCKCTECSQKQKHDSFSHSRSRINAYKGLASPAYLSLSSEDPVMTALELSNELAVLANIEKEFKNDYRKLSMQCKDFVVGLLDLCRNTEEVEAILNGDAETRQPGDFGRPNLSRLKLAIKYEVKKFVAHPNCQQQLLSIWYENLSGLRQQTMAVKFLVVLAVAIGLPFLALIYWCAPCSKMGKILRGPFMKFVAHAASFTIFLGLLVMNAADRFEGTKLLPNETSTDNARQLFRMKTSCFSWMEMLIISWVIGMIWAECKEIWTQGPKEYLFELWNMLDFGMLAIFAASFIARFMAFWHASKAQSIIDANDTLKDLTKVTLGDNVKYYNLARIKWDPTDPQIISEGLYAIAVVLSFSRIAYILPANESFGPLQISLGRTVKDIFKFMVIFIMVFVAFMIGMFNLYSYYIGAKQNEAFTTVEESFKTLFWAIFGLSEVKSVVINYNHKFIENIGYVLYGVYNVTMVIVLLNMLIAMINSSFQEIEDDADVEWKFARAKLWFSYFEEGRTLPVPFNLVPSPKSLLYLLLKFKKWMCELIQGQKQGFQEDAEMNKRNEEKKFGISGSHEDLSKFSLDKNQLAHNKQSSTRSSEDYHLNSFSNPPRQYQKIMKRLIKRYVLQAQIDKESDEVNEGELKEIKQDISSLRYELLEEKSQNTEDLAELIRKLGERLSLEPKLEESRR
CR mimetic SO – lowers age-related superoxide in aged yeast cells. S. cerevisiae aged cells, superoxide DHE fluorescence; hits give low values. superoxide response (% of plate mean), % at 10 µM. 330,000 compounds, 0.18% hits;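 active = superoxide response under a set limit, about three screen SD below normal, cut at about 65% in these data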;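 note: yeast aged for seven days with compound at 30 °C before DHE staining; 100% = average MFI of all compound-treated wells on the plate with controls excluded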
TRPC4 PAM – allosteric potentiators of mouse TRPC4 channel; HEK293 TRPC4beta/mu-opioid, DAMGO EC20, Fluo-4 Ca2+ flux; hits give high values; Q9QUQ5; B-score at 10 µM; 310,000 compounds, 0.42% hits;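 active = B-score of calcium response area above 5 SD of library B-scores, with initial fluorescence ratio within 5 SD of library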;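 note: B-score of integrated fluorescence ratio over time as area under calcium response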
TRPC4 act – TRPC4 (mouse) channel activation; Q9QUQ5; HEK293 TRPC4beta/mu-opioid, Fluo4 calcium fluorescence; hits give high values; B-score at 10 µM; 310,000 compounds, 0.49% hits;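 active = B-score above 5 SD of library B-scores, and initial fluorescence ratio not above library mean plus 5 SD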;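 note: positive B-score marks a calcium rise read as TRPC4 activation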
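Material: HEK293 stable line with TRPC4beta plus mu-opioid receptor; technique: Fluo4 calcium-sensitive dye fluorescence, kinetic, 1 Hz baseline; timing: Fluo4 dye loading 45 min at room temperature, 110 s recording; controls: assay buffer as low control, maximal DAMGO as high control; read-out: integrated baseline-normalised fluorescence ratio, converted to per-well B score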
TRPC4 block – TRPC4 (mouse) channel inhibition; HEK293 TRPC4beta/mu-opioid, DAMGO-evoked Fluo4 calcium flux; hits give low values; AID 2247; 300,000 compounds, 0.39% hits; B-score at 10 µM; Q9QUQ5;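 active = B-score over 3 SD under the library average, no early fluorescence shift, positive overall ratio signal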
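Material: HEK293 cells with stable TRPC4beta plus mu-opioid receptor expression; probe or stimulus: DAMGO in two steps, submaximal then maximal; technique: Fluo4 calcium fluorescence by kinetic imaging, 5 s 1 Hz baseline; measure: integrated fluorescence ratio relative to baseline, converted to per-well B score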
TRPC6 activator – mouse TRPC6 channel activation; Q61143; HEK293-TRPC6 membrane potential dye fluorescence; hits give high values; B-score at 10 µM; 310,000 compounds, 0.13% hits; AID 2550;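 active = B-score of the integrated fluorescence ratio above library mean plus 3 SD, and starting fluorescence ratio within library mean plus 5 SD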;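 note: higher score means more depolarization so channel activation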
TRPC4 spec 2 – second selectivity test of TRPC6 inhibitors: effect on mouse TRPC4; shares compounds with TRPC6 inhibitor; HEK293 TRPC4/MOR, membrane potential dye fluorescence; channel activated by saturating DAMGO dose; inhibition, % at 10 µM; 920 compounds, 42% hits; AID 2776;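 active = compounds whose fluorescence signal differed from control wells by over 3 SD, either direction, in both duplicate plates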
TRPC4 spec – mouse TRPC4 off-target activity of TRPC6 inhibitors. activity change, negative = inhibition, % at 10 µM. HEK293 TRPC4/mu-opioid, membrane potential fluorescence. 920 compounds, 61% hits. shares compounds with TRPC6 inhibitor;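 active = rise or fall in signal beyond 3 SD of buffer-only wells in both replicate plates, either sign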;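 note: integrated kinetic ratio of fluorescence range over baseline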
HEK293 MPD ctr 2-1 – second check of TRPC6 inhibitor effects in parental HEK293 cells; shares compounds with TRPC6 inhibitor; parental HEK293 membrane potential dye fluorescence; maximal acetylcholine challenge after compound addition; signal change vs control, % at 10 µM; 920 compounds, 31% hits;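 active = membrane potential signal moving either way by over 3 SD of the maximum-effect control, in both duplicate plates, meaning non-specific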
HEK293 MPD ctr-1 – parental HEK293 nonspecific activity of TRPC6 inhibitors; shares compounds with TRPC6 inhibitor; parental HEK293 membrane potential dye fluorescence; 920 compounds, 60% hits; membrane potential signal change, % at 10 µM;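 active = membrane potential signal shifting up or down by more than 3 SD of buffer-only wells, on both duplicate plates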
HEK293 MPD ctr-2 – parental HEK293 nonspecific activity of TRPC6 modulators | shares compounds with TRPC6 inhibitor | membrane potential dye fluorescence | membrane potential signal change, % at 10 µM | 2,400 compounds, 51% hits | AID 488924;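 active = membrane potential signal moves up or down beyond 5 SD from buffer-only wells, on both duplicate plates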
HEK293 MPD ctr 2-2 – parental HEK293 nonspecific activity of TRPC6 modulators, second screen; shares compounds with TRPC6 inhibitor; membrane potential dye fluorescence; after compound, maximal acetylcholine stimulation; inhibition, % at 10 µM; 2,400 compounds, 14% hits; AID 488926;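 active = membrane potential signal drops by more than 5 SD from the mean control signal, in both duplicate plates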;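 note: plate controls were acetylcholine ECmax control wells for no effect and buffer only wells for full effect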
TRPC4 ctr mod – selectivity of TRPC6 modulators against mouse TRPC4; AID 488927; percent change from control (negative = decrease, positive = increase), % at 10 µM; 2,400 compounds, 69% hits; HEK293 TRPC4/mu-opioid, membrane potential fluorescence; shares compounds with TRPC6 inhibitor;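 active = membrane potential signal moved up or down beyond 5 SD of buffer control wells, in both duplicate plates, actives on both sides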;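 note: plate controls were assay buffer wells for no effect and DAMGO maximal-effect wells for full effect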
TRPC4 ctr inh 2 – second check of whether TRPC6 modulators also affect mouse TRPC4; shares compounds with TRPC6 inhibitor; 2,400 compounds, 55% hits; AID 488928; inhibition, % at 10 µM; HEK293 TRPC4/mu-opioid, membrane potential dye fluorescence; stimulated with maximal-effect DAMGO;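 active = drop in membrane potential signal beyond 5 SD of the control wells in both duplicate plates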;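 note: TRPC4 counter screen for TRPC6 hits run under conditions tuned for TRPC6 not TRPC4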
TRPC6 inh conf – confirmation of mouse TRPC6 inhibitors. shares compounds with TRPC6 inhibitor. HEK293-TRPC6, membrane potential dye, ACh-evoked depolarization. inhibition, % at 10 µM. 3,300 compounds, 43% hits. AID 488960;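 active = fluorescence ratio falls more than 5 SD below the full-stimulation control mean, in both duplicate runs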;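 note: integrated fluorescence ratio of peak minus minimum over baseline after agonist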
TRPC6 act confirm – confirmation of mouse TRPC6 activators | HEK293-TRPC6 membrane potential dye fluorescence, FDSS | 2,800 compounds, 11% hits | activation, % at 10 µM | AID 488961 | shares compounds with TRPC6 inhibitor;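 active = ratio signal rise beyond 5 SD above unstimulated control wells' mean, seen in both duplicate runs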;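 note: plate controls were buffer EC0 wells for no effect and acetylcholine ECmax response for full effect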
Active calls of the source: *; i = inactive; . = no result shown; + = active, no number.

SMILES	TRPC6 inhibitor	CR mimetic SO	TRPC4 PAM	TRPC4 act	TRPC4 block	TRPC6 activator	HEK293 MPD ctr-2	HEK293 MPD ctr 2-2	TRPC4 ctr mod	TRPC4 ctr inh 2	TRPC6 inh conf	TRPC6 act confirm	others
Cc1nn(CC(=O)O)c(C)c1Cl	-11*	108	i	i	i	i	i	i	i	i	i	i
COc1ccc(NC(=O)CCCCCN2C(=O)[C@@H]3Cc4ccccc4CN3C2=O)cc1Cl	-7.4*	97	i	i	i	i	i	i	i	i	i	i
CCOC(=O)c1cnc2ccc(Cl)cc2c1NCCN(C)C	-6.5*	100	i	i	i	i	-104%*	i	-18%*	49%*	46%*	i
COc1ccc(C2C(C(N)=O)=C(C)Nc3nc(CCCO)nn32)cc1OC (stereo not given)	-5.9*	100	i	i	i	i	i	i	i	i	i	i
Cc1cccc(OCC(=O)N(Cc2cccs2)C2CCS(=O)(=O)C2)c1 (stereo not given)	i	105	i	i	i	i	.	.	.	.	.	.
Cc1ccc2nc3c(cc(C(=O)NCCc4ccccc4)c(=N)n3CCCN3CCOCC3)c(=O)n2c1	-6*	100	i	i	i	i	i	i	i	54%*	i	i
COc1cc(/C=N/N2CCN(C3c4ccccc4-c4ccccc43)CC2)cc(OC)c1O	i	109	i	i	i	i	.	.	.	.	.	.
COc1ccc(C(C(=O)NC2CCCC2)N(CC2CCCO2)C(=O)Cn2nnc(-c3ccc(C)o3)n2)cc1 (stereo not given)	-6.2*	106	i	i	i	i	i	i	i	i	i	i
O=[N+]([O-])c1cc(Cl)cc(/C=N/NC(=S)Nc2ccc(S(=O)(=O)N3CCOCC3)cc2)c1O	-7.6*	109	26*	i	i	i	.	.	.	.	i	i	TRPC4 spec 2=57%*;TRPC4 spec=-24%*;HEK293 MPD ctr 2-1=i;HEK293 MPD ctr-1=-274%*
c1ccc(C[n+]2cccc3c4ccccc4ccc32)cc1	-9.7*	123	i	i	i	i	-274%*	71%*	-46%*	64%*	68%*	i
O=C(c1cccc(C(F)(F)F)c1)N1CCN(C2CCCCC2)CC1	-5.6*	80	i	i	i	i	i	i	11%*	i	40%*	.
CC(C)Oc1ccc(CNC(=O)C2CCCN(S(=O)(=O)N3CCOCC3)C2)cc1 (stereo not given)	i	94	i	i	i	i	.	.	.	.	.	.
CC(=O)N1N=C(c2c(-c3ccccc3)c3cc(Br)ccc3[nH]c2=O)CC1c1ccco1 (stereo not given)	i	111	i	i	i	i	.	.	.	.	.	.
CCOC(=O)c1ccccc1NC(=O)COC(=O)C1CCCC1	-8.1*	97	i	i	i	14*	137%*	i	32%*	i	58%*	118%*
Cc1ccc(N2CC(C(N)=O)CC2=O)cc1C (stereo not given)	i	92	i	i	i	i	.	.	.	.	.	.
COc1cc2c(cc1OC)CN(C(=O)c1cccs1)CC2	i	99	i	i	i	i	.	.	.	.	.	.
COc1ccc(C(=O)/C=C/c2ccc(OC3CSC3)cc2)cc1OC	i	102	i	i	i	i	.	.	.	.	.	.
C/C(N)=C(/C#N)C(=O)COC(=O)c1ccccc1Cc1ccccc1	-8.3*	99	i	i	i	i	.	.	.	.	i	i	TRPC4 spec 2=i;TRPC4 spec=-11%*;HEK293 MPD ctr 2-1=i;HEK293 MPD ctr-1=i
CC(=O)N1CCN(C2=Nc3cccc4cccc2c34)CC1	-8.1*	95	i	i	i	i	-226%*	i	-97%*	48%*	57%*	i
COc1ccccc1C(=O)NC(=S)N1CCc2ccccc21	i	97	i	i	i	i	.	.	.	.	.	.
O=c1cc(-c2ccccc2)c2c(O)cc(O)cc2o1	i	108	i	i	i	i	.	.	.	.	.	.
CSc1ncc(Cl)c(C(=O)Nc2cccc3ccccc23)n1	i	98	i	i	i	i	.	.	.	.	.	.
COc1ccc(NC(=S)N2CCCC(c3nc4ccc(C)cc4[nH]3)C2)cc1 (stereo not given)	-6.5*	98	i	i	i	i	i	i	i	i	i	i
C(#Cc1ccccc1)C[N+]1(CC#Cc2cccc3ccccc23)CCCC1	-5.5*	104	i	i	i	i	i	i	-14%*	i	i	i
OCCCCNCc1ccc(OCc2ccc(Cl)cc2Cl)cc1	i	102	i	i	i	i	.	.	.	.	.	.
CC(NC(=O)Nc1nnc(C(F)(F)F)s1)(C(F)(F)F)C(F)(F)F	-7.3*	116	i	i	i	i	.	.	.	.	87%*	.	TRPC4 spec 2=57%*;TRPC4 spec=51%*;HEK293 MPD ctr 2-1=i;HEK293 MPD ctr-1=30%*
O=C(Nc1ccc(F)cc1F)c1cc(-c2ccco2)on1	i	78	i	i	i	i	.	.	.	.	.	.
